Test [1] relates to Mus musculus. Briefly: Anticonvulsant activity in Swiss-Webster mouse assessed as protection against PTZ-induced clonic seizures at 20 mg/kg, ip administered 1 hr before PTZ. Format: functional. The note with it: route intraperitoneal. Put shortly:
(§1)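 Mice (n = 6/group), kept at 22 ± 3 °C, 60 ± 5% humidity, 12 h light/dark cycle, acclimated ≥2 days, free food and water. Agents given ip in 0.5% w/v CMC in water at 0.5 mL/100 g. After 1 h, PTZ 100 mg kg⁻¹ ip (0.5% solution). Observed 30 min; no clonic spasm episode lasting ≥5 s counted as protection. % protection = (control − treated convulsions)/control × 100.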

The test system of test [2] is Mus musculus. Description: Antidepressant activity in Swiss-Webster mouse assessed as reduction in duration of immobility time at 10 mg/kg, ip by tail suspension behavioral despair test relative to imipramine. The format is functional. Further details: scale not given: the % may be the effect or the level left. The conditions noted are these: route intraperitoneal.

Test [3] deals with Mus musculus. Briefly: Antidepressant activity in Swiss-Webster mouse assessed as reduction in duration of immobility time at 10 mg/kg, ip by tail suspension behavioral despair test. Format: functional. Further details: scale not given: the % may be the effect or the level left. The note with it: route intraperitoneal. The method, boiled down: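 Tail suspension test in mice (n = 6/group; 22 ± 3 °C, 60 ± 5% humidity, 12 h light cycle, acclimated ≥2 days). Doses given ip in 0.5% w/v CMC at 0.5 mL/100 g; controls received CMC, imipramine 10 mg kg⁻¹ ip as reference. After 1 h, mice hung by tape 1 cm from the tail tip, 80 cm above the floor. Passive, motionless immobility timed over 6 min; mean ± S.E.M. and % change from control.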

In test [4] the test system is Mus musculus. Description: Anticonvulsant activity in Swiss-Webster mouse assessed as protection against PTZ-induced clonic seizures at 20 mg/kg, ip administered 1 hr before PTZ.
Test [5] concerns Mus musculus. Description: Anticonvulsant activity in Swiss-Webster mouse assessed as protection against PTZ-induced clonic seizures at 30 mg/kg, ip administered 1 hr before PTZ. Format: functional, organism-based. Further details: dose 30 mg/kg. Put shortly: as §1

Experimental findings from ChEMBL document CHEMBL1153567, “Synthesis of novel pyrazole derivatives and evaluation of their antidepressant and anticonvulsant activities” (2009) are described below.

The structures appear in SMILES notation. The source made the active and inactive calls. The calls are words filed in the database; no cut-off is given here.

For the molecule `CCOC(=O)c1[nH]n(C(=O)c2ccccn2)c(=O)c1C#N`, the Activity is on record as 53.7% in test [1], 86.1% in test [2] and 36.99% in test [3].

Regarding `N#CC1=C(N)N(C(=O)c2cccs2)NC1(C#N)C#N`, the Activity was found to be 56.8% in test [1] and 10.6% in test [3].

As for `O=C(NNC(=O)c1cccs1)c1cccs1`, in test [3], the Activity is given as 72.22%.

Consider `O=C1NC(=O)C(c2ccccc2)(c2ccccc2)N1`, for which the result in test [4] was Active.

Turning to `CCOC(=O)c1[nH]n(C(=O)c2ccccc2)c(=O)c1C#N`, the Activity came out at 74.5% in test [1], 71.8% in test [2] and 24.41% in test [3]. Moreover, the outcome in test [5] was Active.

Consider `N#CC1=C(N)N(C(=O)c2ccccc2)NC1(C#N)C#N`, for which the Activity in test [3] is recorded as 9.37%.

As for `N#CC1=C(N)N(C(=O)c2ccccn2)NC1(C#N)C#N`, the Activity is reported as 88.6% in test [2] and 38.76% in test [3].

`O=C(NNC(=O)c1ccccn1)c1ccccn1`: the Activity was found to be 80.2% in test [2] and 32.39% in test [3].

With `CCOC(=O)c1[nH]n(C(=O)c2cccs2)c(=O)c1C#N`, the Activity in test [1] is reported as 78.7%; in test [2], 66.4%; in test [3] it was 18.33%. For the same molecule, the outcome in test [5] was Active.

For the molecule `N#CC1=C(N)N(C(=O)c2cc3ccccc3[nH]2)NC1(C#N)C#N`, the Activity in test [3] was 17.67%.

For the molecule `CN(C)CCCN1c2ccccc2CCc2ccccc21` [IMIPRAMINE], in test [3], the Activity turned out to be 45.75%.

With `CCOC(=O)c1[nH]n(C(=O)c2cc3ccccc3[nH]2)c(=O)c1C#N`, the figures for the Activity in test [1], in test [2] and in test [3] were 74%, 78.1% and 30.54%, respectively. Also, the result in test [5] was Active.

On to `O=C(NNC(=O)c1cc2ccccc2[nH]1)c1cc2ccccc2[nH]1`, for which, in test [3], the Activity stood at 17.8%.

Regarding `O=C(NNC(=O)c1ccccc1)c1ccccc1`, the values for the Activity in test [1] and in test [3] were 65.1% and 71.96%, respectively.
